Results as given in PubChem BioAssay AID809 (SRMLSC, 2007).
The source made the active and inactive calls.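 How the source made its calls: active means EC50 for reversing nicotinamide-shortened yeast lifespan at or below a set limit; inactive means EC50 above that limit.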

System: S. cerevisiae DeaD BB579, nicotinamide rescue growth, OD615 48 h
Test: rescue of nicotinamide-suppressed growth of yeast BB579, dose response, yeast lifespan extension project, S. cerevisiae (AID 809)
Outline: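 System – S. cerevisiae DeaD strain BB579 · Buffer or medium – CSMM-D glucose restrictive medium · Times – culture pre-incubation 4 h, then compound exposure 48 h, both 30 °C · Signal – OD615 absorbance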

SMILES | EC50
CC(C)c1noc2ncc(C(=O)c3cc(Cl)cc(Cl)c3O)cc12 | > 10 µM (inactive)
CN1C(=O)/C(=C/c2cccn2-c2ccc3ccccc3c2)C(=O)NC1=S | 5.73 µM
COc1ccccc1C(=O)Oc1ccc2c(c1)O/C(=C\c1ccncc1)C2=O | > 10 µM (inactive)
CC1(C)CC(=O)C2=C(C1)OC1=C(C(=O)CC(C)(C)C1)C2c1ccc(O)cc1O | > 10 µM (inactive)
CC1CCCCN1C(=S)Nc1ccc2nc3n(c(=O)c2c1)CCCCC3 (configuration not stated) | 8.72 µM
CCC1C/C(=C\c2cccnc2)C(=O)/C(=C/c2cccnc2)C1 (configuration not stated) | 3.17 µM
CC(=O)Nc1nc(C)c(Oc2ccccc2)c(=O)[nH]1 | > 10 µM (inactive)
COc1cc(OC)cc(-c2nc3ccccc3c(=O)n2OC(=O)c2ccc(C)c(C)c2)c1 | 8.74 µM
CN(C)/C=C(/C(=O)c1ccc(Cl)cc1Cl)S(=O)(=O)c1ccccc1 | 5.3 µM
O=[N+]([O-])c1cc2oc3c(c2c(C=NCc2ccccc2)c1O)CCCC3 | 2.55 µM
O=C(/C=C/c1ccccc1)C1C(=O)c2ccccc2C1=O | > 10 µM (inactive)
COc1ccc(C(=O)C(CN2CCOCC2)c2ccccc2)cc1 (configuration not stated) | 7.11 µM
O=C(/C=C/c1ccccc1)Nc1ncn[nH]1 | > 10 µM (inactive)
C=C(C(=O)c1ccccc1)C(C)C(=C)C(=O)c1ccccc1 | 4.62 µM
Cc1ccc(C(=O)c2no[n+]([O-])c2C(=O)c2ccc(C)cc2)cc1 | > 10 µM (inactive)
CCc1[nH]nc2c1C(c1ccc(Br)s1)C(C#N)=C(N)O2 (configuration not stated) | 9.31 µM
COc1ccc(-c2noc(CSc3nnc(-c4ccncc4)n3-c3ccc(F)cc3)n2)cc1OC | > 10 µM (inactive)
Cc1ccc(CNc2nc3ccccc3s2)s1 | > 10 µM (inactive)
CSC1=NSC2=NC(=O)/C(=C\c3cccs3)C(=N)N12 | 3.28 µM
Cc1ncc(C23CC4CC(CC(C4)C2)C3)[nH]1 | > 10 µM (inactive)
CCCCn1c(NS(=O)(=O)c2ccc(C)cc2)c(C(=O)OCC)c2nc3ccccc3nc21 | > 10 µM (inactive)
COc1ccc(/C=C/C(=O)C2C(=O)C=C(C)OC2=O)cc1O (configuration not stated) | 7.47 µM

SMILES | EC50
COc1ccc(NC(=S)N2CCN(CCN=CC3=C(O)CC(c4ccccc4)CC3=O)CC2)cc1 (configuration not stated) | 7.32 µM
COc1ccc(C2CC23N=C(c2ccccc2)OC3=O)cc1 (configuration not stated) | > 10 µM (inactive)
COc1cc(OC)cc(-c2nc3ccccc3c(=O)n2OC(=O)c2ccccc2C)c1 | > 10 µM (inactive)
COc1cccc(C(=O)Oc2cc(N)n(S(=O)(=O)c3ccc(C)cc3)n2)c1OC | 9.26 µM
COC(=O)CC1=NN(c2ccccc2)C(=O)/C1=C\c1ccc(OC)cc1 | > 10 µM (inactive)
Cc1ccc2[nH]c3c(c2c1)CC/C(=C/c1ccccc1)C3=O | > 10 µM (inactive)
Cc1cccc(OC(=O)n2c(=S)oc3cc(Cl)ccc32)c1 | 5.42 µM
O=C(O)CCCCCN1C(=O)/C(=C\c2ccncc2)SC1=S | > 10 µM (inactive)
c1ccc(-c2cc(N3CCOCC3)nc3ccccc23)cc1 | > 10 µM (inactive)
Cc1ccc(N(C(=O)CS(=O)CC(=O)Nc2ccc(F)cc2)C(C(=O)NC2CCCCC2)c2ccco2)cc1 (configuration not stated) | > 10 µM (inactive)
CCCCCn1c(=O)c(C(=O)NCc2ccccn2)c(O)c2ccccc21 | > 10 µM (inactive)
CN(C)C=C1C(=O)N(C2CCCCC2)C(=O)N(C2CCCCC2)C1=O | 6.96 µM
CN1CCN(CC(=O)Nc2ccc(Cl)cc2Cl)CC1 | > 10 µM (inactive)
CC(C)n1c(-c2ccccc2F)n[nH]c1=S | > 10 µM (inactive)
COc1cccc(/C=C2\C(=O)N(c3cccc(C)c3)C(=O)c3ccccc32)c1 | > 10 µM (inactive)
O=C(CCl)N1c2ccccc2OCC1c1ccccc1 (configuration not stated) | 9.75 µM
CN(C)C1(c2nnnn2CCOC(=O)Nc2ccc(Cl)cc2)CCCCC1 | > 10 µM (inactive)
COc1ccc(CN2C(=O)/C(=C/c3ccncc3)SC2=S)cc1 | 6.07 µM
O=C1c2ccccc2-c2onc3c(Oc4ccccc4)cc(O)c1c23 | 6.05 µM
CCN(CC)Cc1c(O)c(Cl)cc2c(C)c(C)c(=O)oc12 | > 10 µM (inactive)
CC(C)n1c(=O)c2c(O)cc(=O)oc2c2ccccc21 | 0.63 µM
CCn1c(=O)c2c(O)cc(=O)oc2c2ccccc21 | < 0.078 µM

SMILES | EC50
O=C1CC(c2ccccc2)CC(O)=C1C=NCCN1CCN(C(=O)Cc2ccccc2)CC1 (configuration not stated) | 6.72 µM
CC(c1ccccc1)N1CCn2c(nc3cc(NC(=O)c4cccs4)ccc32)C1 (configuration not stated) | 7.15 µM
Cc1ccc(C(=O)NNC(=S)NC(=O)c2ccc(Cl)cc2)cc1 | 6.78 µM
Cn1c(=O)c2c(nc(Br)n2Cc2ccc3ccccc3c2)n(C)c1=O | > 10 µM (inactive)
CCOC(=O)CN1C(=O)N[C@H](c2ccc(Br)cc2)C(C(C)=O)=C1C | > 10 µM (inactive)
CC(=NCCc1c(C)[nH]c2ccc(C)cc12)C1=C(O)CC(c2ccccc2)CC1=O (configuration not stated) | 7.69 µM
Cc1ccc(NC(=O)Nc2nc(-c3ccc(C)s3)cs2)cc1 | > 10 µM (inactive)
CCOC(=O)c1c(C)oc2c1c(C(c1cccnc1)N1CCCCC1)c(O)c1ccccc12 (configuration not stated) | > 10 µM (inactive)
Cc1cc(C)cc(CC2CC(=O)N(c3ccc(Cl)cn3)C2=O)c1 (configuration not stated) | > 10 µM (inactive)
O=C(/C(=C/c1ccccc1)n1cncn1)c1ccc(Cl)cc1Cl | 1.07 µM
CC[n+]1ccc(C[n+]2ccccc2)c2ccccc21 | > 10 µM (inactive)
COc1ccc(-c2cc(N)n(S(=O)(=O)c3c(F)c(F)c(F)c(F)c3F)n2)cc1OC | 6.84 µM
CCCCn1c(=O)c2c(O)cc(=O)oc2c2ccccc21 | 5.94 µM
O=C(N/N=C/c1ccc(F)cc1)c1c(O)c2ccccc2[nH]c1=O | 2.22 µM
O=c1cc(O)c2c(=O)n(-c3ccccc3)c3c(c2o1)CCCCC3 | 5.16 µM
O=C(NCCc1ccccn1)C(F)(F)C(F)(F)C(F)(F)C(F)(F)C(F)(F)C(F)(F)C(F)(F)C(F)F | > 10 µM (inactive)
O=C(COc1ccc([N+](=O)[O-])cc1)N(Cc1ccccc1)Cc1ccccc1 | > 10 µM (inactive)
COC(=O)CSc1ncccc1-c1nc2ccccc2[nH]1 | > 10 µM (inactive)
CCOc1ccc2nc(NCCNC(=O)Nc3ccccc3)c(C#N)cc2c1 | > 10 µM (inactive)
O=c1c2[nH]c3ccccc3c2ncn1Cc1ccco1 | > 10 µM (inactive)
c1cncc(-c2nn[nH]n2)c1 | > 10 µM (inactive)
CCOC(=O)c1nnn(-c2nonc2N)c1CN1CCc2ccccc2C1 | 9.77 µM

SMILES | EC50
Oc1ccc2ccccc2c1C=Nc1ccccc1-c1nc2ccccc2[nH]1 | > 10 µM (inactive)
Cc1cccc(N2C(=O)C(Oc3ccc(Cl)cc3Cl)C2C=O)c1C (configuration not stated) | 6.52 µM
Cc1cc(C)c(NC(=O)/C(=C/c2ccccc2)c2ccccc2)c(C)c1 | > 10 µM (inactive)
O=C1CC(c2ccccc2)CC(O)=C1C=NCCN1CCN(C(=O)Nc2ccccc2)CC1 (configuration not stated) | 6.64 µM
CCn1cc(C(=O)O)c(=O)c2ccc(C)nc21 | 3.62 µM
CC1Cc2ccccc2N1C(=O)Cn1cnc2ccccc2c1=O (configuration not stated) | 3.18 µM
CCc1nc(SCC(=O)c2ccc3c(c2)OCCO3)c2ccccc2n1 | > 10 µM (inactive)
COc1ccc(/C=C(/C(=O)c2ccc(Cl)cc2Cl)n2cncn2)cc1 | 8.48 µM
O=CN(/C=C1\Sc2ccccc2C1=O)Cc1ccccc1 | 5.73 µM
CC(=O)c1c(O)cc2n(c1=O)-c1ccc(Cl)cc1C2(C)C | 7.34 µM
Cc1ccc(C(=O)/C=C\C(=O)c2ccc(C)cc2)cc1 | 9.15 µM
O=C1C(C2=C(O)c3ccccc3C2=O)=Nc2ccccc21 | 1.7 µM
CCCC(=Nc1ccc(N)cc1)C1=C(O)C(C(=O)OC)C(C)(C)CC1=O (configuration not stated) | 8.85 µM
CSc1ccc(S(=O)(=O)NCc2ccc(Cl)cc2Cl)cc1 | > 10 µM (inactive)
C/C(=N\NC(=O)c1ccccc1O)C1C(=O)c2ccccc2C1=O | < 0.078 µM
CC(C)(C)C(=O)Cn1c(=N)n(Cc2ccccc2)c2ccccc21 | 9.33 µM
O=C1C=CC2C(c3ccc4c(c3)OCO4)CC1N2Cc1ccccc1 (configuration not stated) | 6.04 µM
COc1ccccc1C(=O)Oc1cc(N)n(S(=O)(=O)c2ccc(C)cc2)n1 | > 10 µM (inactive)
O=C1/C(=N/n2cnnc2)c2ccccc2N1Cc1ccccc1 | 9.61 µM
COC(=O)C1=C(N)OC2=C(C(=O)CC(C)(C)C2)C1c1cccs1 (configuration not stated) | 8.93 µM
COc1ccc(NCc2nc3ccccc3n2CCOc2ccccc2)cc1 | 5.29 µM
O=C(Nc1nccs1)c1ccc2c(=O)n3c(nc2c1)CCCCC3 | 7.75 µM

SMILES | EC50
CCN(CCO)C(=O)C12CCC(C)(C(=O)C1)C2(C)C (configuration not stated) | > 10 µM (inactive)
O=C(CCl)c1ccc(Cc2ncc(C(F)(F)F)cc2Cl)s1 | 3.83 µM
COc1ccc(O)c(C(=O)c2cc(C#N)c(=O)n(CC3CCCO3)c2)c1 (configuration not stated) | 8.21 µM
O=C1C(=C(O)c2ccccc2)C(=O)c2ccccc21 | > 10 µM (inactive)
CCc1nnc(NC(=O)c2cccc(S(=O)(=O)N(C)c3ccccc3)c2)s1 | > 10 µM (inactive)
O=C1c2ccccc2C(=O)N1OCc1ccccc1 | > 10 µM (inactive)
O=C1Nc2cc(Cl)c(Cl)cc2N(O)N1c1cc(Cl)cc(Cl)c1 | > 10 µM (inactive)
O=c1c2ccccc2nc(-c2ccc(Cl)c(Cl)c2)n1O | > 10 µM (inactive)
N#CSCC(=O)N1c2ccccc2CCc2ccccc21 | 8.69 µM
COc1ccc(C(=O)C(CN2CCOCC2)c2ccccc2)cc1F (configuration not stated) | 4.62 µM
O=C1C=CCC(/C=C/c2ccccc2)O1 (configuration not stated) | > 10 µM (inactive)
CCCN1C(=O)/C(=C/c2ccncc2)SC1=S | 6.93 µM
CC(=O)Nc1c(O)nc(SCc2ccccc2C#N)[nH]c1=O | > 10 µM (inactive)
O=[N+]([O-])c1cc(S(=O)(=O)N2CCCCCC2)ccc1F | 5.18 µM
CCc1ccc2c(c1)CCCN2C(=O)c1ccccc1C(=O)O | 9.34 µM
C/C(=N\NC(=O)c1ccccc1O)c1c(O)cc(C)oc1=O | 2.9 µM
COC(=O)c1cc(OC)c(OC)cc1NC(=S)Nc1cccc(C(C)=O)c1 | > 10 µM (inactive)
COc1ccc(N(C)C(=S)Nc2ccc3nc(C)c(C)nc3c2)cc1 | > 10 µM (inactive)
C[C@]12CC[C@@H]3c4ccc(O)cc4CC[C@H]3[C@@H]1CC[C@@H]2OC(=O)CCC(=O)O | 5.42 µM
